Source: ChEMBL document CHEMBL1150300, “Synthesis of 5-chloro-N-aryl-1H-indole-2-carboxamide derivatives as inhibitors of human liver glycogen phosphorylase a” (Bioorg Med Chem, 2008)

What follows are compounds tested against T1, Glycogen phosphorylase, liver form (Homo sapiens, UniProt P06737) (assay: Inhibition of human liver glycogen phosphorylase a).
T1 sequence (P06737 whole entry): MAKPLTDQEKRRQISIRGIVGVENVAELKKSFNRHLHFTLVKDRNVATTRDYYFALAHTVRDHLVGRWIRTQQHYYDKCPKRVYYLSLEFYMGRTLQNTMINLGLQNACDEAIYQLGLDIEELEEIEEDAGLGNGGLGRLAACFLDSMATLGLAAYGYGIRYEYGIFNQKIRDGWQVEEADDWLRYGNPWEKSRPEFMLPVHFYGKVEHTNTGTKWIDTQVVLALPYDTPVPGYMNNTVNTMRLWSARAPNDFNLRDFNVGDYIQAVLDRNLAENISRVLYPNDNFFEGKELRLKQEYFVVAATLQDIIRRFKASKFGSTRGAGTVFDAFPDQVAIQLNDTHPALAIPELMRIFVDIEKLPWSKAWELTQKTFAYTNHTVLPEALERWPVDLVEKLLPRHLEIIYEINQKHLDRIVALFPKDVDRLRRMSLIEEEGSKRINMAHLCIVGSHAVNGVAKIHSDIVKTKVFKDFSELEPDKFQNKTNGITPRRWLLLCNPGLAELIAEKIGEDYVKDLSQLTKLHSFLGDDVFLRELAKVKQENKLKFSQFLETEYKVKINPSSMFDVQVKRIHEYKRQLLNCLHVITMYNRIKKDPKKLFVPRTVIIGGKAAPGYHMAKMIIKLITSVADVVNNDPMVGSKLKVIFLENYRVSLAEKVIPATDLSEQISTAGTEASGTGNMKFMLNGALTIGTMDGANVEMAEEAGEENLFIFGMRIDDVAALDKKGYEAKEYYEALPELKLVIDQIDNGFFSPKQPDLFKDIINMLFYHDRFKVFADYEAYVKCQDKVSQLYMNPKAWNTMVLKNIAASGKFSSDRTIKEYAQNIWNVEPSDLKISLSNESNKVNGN

Q: Which IC50 does the source give for `O=C(Nc1nc(C(O)CO)cs1)c1cc2cc(Cl)ccc2[nH]1` (configuration not stated) here?
A: Its IC50 is over 10 µM.

Q: For `O=C(Nc1ccc(C(O)CO)cc1)c1cc2cc(Cl)ccc2[nH]1` (configuration not stated), which IC50 is on record?
A: The IC50 was 0.9 µM.

Q: For `COCC(O)c1ccc(NC(=O)c2cc3cc(Cl)ccc3[nH]2)cc1` (configuration not stated), which IC50 is on record?
A: Its IC50 is 3.6 µM.

Q: `O=C(Nc1ccc(CCCO)cc1)c1cc2cc(Cl)ccc2[nH]1` was tested. Which IC50 did it give?
A: Its IC50 is over 10 µM.

Q: For `Cc1cc(C(O)CO)ccc1NC(=O)c1cc2cc(Cl)ccc2[nH]1` (configuration not stated), which IC50 is on record?
A: The IC50 was 2.6 µM.

Q: `O=C(Nc1cnc(C(O)CO)cn1)c1cc2cc(Cl)ccc2[nH]1` (configuration not stated) was tested. Which IC50 did it give?
A: Its IC50 is 0.44 µM.

Q: How did the IC50 turn out when `O=C(Nc1ccc(C(O)CO)cn1)c1cc2cc(Cl)ccc2[nH]1` (configuration not stated) was run?
A: Its IC50 is 0.25 µM.

Q: How did the IC50 turn out when `O=C(Nc1ccc(CO)cc1)c1cc2cc(Cl)ccc2[nH]1` was run?
A: The IC50 was 1.6 µM.

Q: `O=C(Nc1ccccc1CCO)c1cc2cc(Cl)ccc2[nH]1` was tested. Which IC50 did it give?
A: The IC50 was over 10 µM.

Q: With `O=C(Nc1ccc(C(O)CO)cc1F)c1cc2cc(Cl)ccc2[nH]1` (configuration not stated) as the compound, how does the IC50 read?
A: The IC50 was 0.42 µM.

Q: How did the IC50 turn out when `O=C(Nc1ccc(CCO)cc1)c1cc2cc(Cl)ccc2[nH]1` was run?
A: The IC50 was 1.2 µM.

Q: How did the IC50 turn out when `COc1cc(NC(=O)c2cc3cc(Cl)ccc3[nH]2)ccc1C(O)CO` (configuration not stated) was run?
A: Its IC50 is 2.5 µM.

Q: Which IC50 does the source give for `O=C(Nc1ccc(C(O)CO)cc1Cl)c1cc2cc(Cl)ccc2[nH]1` (configuration not stated) here?
A: The IC50 was 1.1 µM.

Q: Which IC50 does the source give for `O=C(Nc1cccc(CCO)c1)c1cc2cc(Cl)ccc2[nH]1` here?
A: The IC50 was 6.2 µM.

Q: For `O=C(Nc1ccc(C(O)CO)c(-c2ccccc2)c1)c1cc2cc(Cl)ccc2[nH]1` (configuration not stated), which IC50 is on record?
A: The IC50 was 7.4 µM.

Q: `O=C(Nc1ncc(C(O)CO)s1)c1cc2cc(Cl)ccc2[nH]1` (configuration not stated) was tested. Which IC50 did it give?
A: The IC50 was 3.1 µM.

Q: With `O=C(Nc1ccc(C(O)CO)nc1)c1cc2cc(Cl)ccc2[nH]1` (configuration not stated) as the compound, how does the IC50 read?
A: The IC50 was 4.4 µM.

Q: Which IC50 does the source give for `CC(C)(O)C(O)c1ccc(NC(=O)c2cc3cc(Cl)ccc3[nH]2)cc1` (configuration not stated) here?
A: The IC50 was over 10 µM.

Q: For `Nc1cc(NC(=O)c2cc3cc(Cl)ccc3[nH]2)ccc1C(O)CO` (configuration not stated), which IC50 is on record?
A: Its IC50 is 1.7 µM.

Q: Which IC50 does the source give for `O=C(Nc1ccc(C(O)CO)c(F)c1)c1cc2cc(Cl)ccc2[nH]1` (configuration not stated) here?
A: The IC50 was 0.34 µM.

Q: For `O=C(Nc1ccc(C(O)CO)c([N+](=O)[O-])c1)c1cc2cc(Cl)ccc2[nH]1` (configuration not stated), which IC50 is on record?
A: Its IC50 is 2.1 µM.

Q: `O=C(Nc1ccc(C(CO)CO)cc1)c1cc2cc(Cl)ccc2[nH]1` was tested. Which IC50 did it give?
A: Its IC50 is 5.8 µM.

The compounds below were run on Hepatocyte (assay: Inhibition of glucagon-induced glycogenolysis in Sprague-Dawley rat hepatocytes).
Format: functional, cell-based
How it was run: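 Hepatocytes from fed male Sprague-Dawley rats (150–200 g), viability >85%, plated on collagen at 2.5 × 10⁵ cells/well. Washed cells incubated 30 min at 37 °C in glucose-free/calcium-free Hanks buffer with 0.1% DMSO and inhibitor at 0.1–10 µM, with or without 10 nM glucagon. Medium glucose read by glucose oxidase/peroxidase; IC50 by logistic regression.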

Q: For `O=C(Nc1ccc(C(O)CO)cn1)c1cc2cc(Cl)ccc2[nH]1` (configuration not stated), which IC50 is on record?
A: The IC50 was 0.62 µM.

Q: How did the IC50 turn out when `O=C(N[C@@H](Cc1ccc(F)cc1)C(=O)N1CCC(O)CC1)c1cc2cc(Cl)ccc2[nH]1` was run?
A: The IC50 was 1.7 µM.

Each compound was assayed on Mus musculus (assay: Hypoglycemic activity against C57BL/KsJ db/db mouse assessed as reduction of blood glucose at 50 mg/kg, po after 2 hrs relative to control).
Format: functional
Parameters: scale not given: the % may be the effect or the level left
How it was run: (§1)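 Male C57BL/KsJ db/db mice, 6 weeks old, on commercial diet, grouped (n = 6) to uniform blood glucose and body weight; non-fasted pre-dose glucose measured next day. Single oral dose at 10 mL/kg; blood glucose measured at 2 h. Activity given as percentage decrease versus vehicle-treated controls, significance by unpaired t-test on mean glucose.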

Q: For `O=C(Nc1ccc(C(O)CO)cn1)c1cc2cc(Cl)ccc2[nH]1` (configuration not stated), which Activity is on record?
A: Its Activity is 26%.

Q: How did the Activity turn out when `O=C(N[C@@H](Cc1ccc(F)cc1)C(=O)N1CCC(O)CC1)c1cc2cc(Cl)ccc2[nH]1` was run?
A: The Activity was 20%.

These compounds were tested on Mus musculus (assay: Hypoglycemic activity against C57BL/KsJ db/db mouse assessed as reduction of blood glucose at 30 mg/kg, po after 2 hrs relative to control).
Format: functional
Parameters: scale not given: the % may be the effect or the level left
How it was run: as §1

Q: For `O=C(Nc1ccc(C(O)CO)cn1)c1cc2cc(Cl)ccc2[nH]1` (configuration not stated), which Activity is on record?
A: Its Activity is 13%.
